According to ChEMBL document CHEMBL4673255, “Acylated 1H-1,2,4-Triazol-5-amines Targeting Human Coagulation Factor XIIa and Thrombin: Conventional and Microscale Synthesis, Anticoagulant Properties, and Mechanism of Action” (J Med Chem, 2020):
Calls of active or inactive are those of the source. The calls are words filed in the database; no cut-off is given here.

Key:
Plasma [1] = test: Antiplatelet activity in […] assessed as inhibition of MDA-MB-231-induced platelet aggregation at 0.1 to 10 uM by light transmission aggregometry; format: functional; details: Homo sapiens, dose 0.1-10 µM
Homo sapiens = species on record: Homo sapiens; test: Selectivity index, ratio of IC50 for inhibition of human coagulation factor alpha-thrombin using Boc-Val-Pro-Arg-AMC as fluorogenic substrate to IC50 for inhibition of human coagulation factor XIIA using Boc-Gln-Gly-Arg-AMC as fluorogenic substrate incubated for 1 hr by fluorometric assay
[2] = molecular target: T1, Coagulation factor XII (Homo sapiens) (UniProt P00748); test: Binding affinity to human plasma coagulation factor XIIA assessed as compound-adduct formation at molar ratio of 1:20 preincubated for 4 mins followed by desalination and measured after 120 mins by SEC/ESI-TOF mass spectra analysis; format: cell-free
T1 sequence (whole entry): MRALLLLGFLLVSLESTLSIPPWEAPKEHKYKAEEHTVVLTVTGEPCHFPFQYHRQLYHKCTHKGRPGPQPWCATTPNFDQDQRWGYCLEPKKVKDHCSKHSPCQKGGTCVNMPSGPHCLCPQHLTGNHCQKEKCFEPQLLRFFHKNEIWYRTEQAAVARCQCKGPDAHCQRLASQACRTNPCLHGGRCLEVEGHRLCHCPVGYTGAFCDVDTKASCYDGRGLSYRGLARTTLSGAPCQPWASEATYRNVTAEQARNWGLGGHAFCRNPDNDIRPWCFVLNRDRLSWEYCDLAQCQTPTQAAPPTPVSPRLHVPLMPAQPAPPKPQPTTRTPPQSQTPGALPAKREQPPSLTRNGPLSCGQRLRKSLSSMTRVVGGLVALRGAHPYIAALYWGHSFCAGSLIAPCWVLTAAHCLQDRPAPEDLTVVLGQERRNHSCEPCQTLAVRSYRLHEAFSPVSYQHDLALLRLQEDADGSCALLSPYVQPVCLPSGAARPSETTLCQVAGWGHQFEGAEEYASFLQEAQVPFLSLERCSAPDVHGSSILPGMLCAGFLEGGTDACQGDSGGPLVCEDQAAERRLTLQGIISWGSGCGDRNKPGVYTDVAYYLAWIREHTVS
Method in brief: (§1)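 β-FXIIa incubated with inhibitor at a 1:20 molar ratio, then size-exclusion chromatography coupled to ESI-MS to measure the mass of enzyme–inhibitor complexes. Further runs checked complex stability to probe reversibility.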

[3] = molecular target: T1, Coagulation factor XII (Homo sapiens); test: Binding affinity to human plasma coagulation factor XIIA assessed as compound-adduct formation by measuring change in molecular mass at molar ratio of 1:20 measured after 4 mins by SEC/ESI-TOF mass spectra analysis; format: cell-free; method in brief: as §1
Plasma [4] = test: Antiplatelet activity in […] assessed as inhibition of TRAP6-induced platelet aggregation at 0.1 to 10 uM by light transmission aggregometry; format: functional; details: Homo sapiens, dose 0.1-10 µM
Plasma [5] = test: Antiplatelet activity in […] assessed as inhibition of MDA-MB-231-induced platelet aggregation at 1 uM by light transmission aggregometry; format: functional; details: Homo sapiens
Coagulation factor X = Coagulation factor X (Homo sapiens, UniProt P00742); test: Inhibition of human coagulation factor Xa using Boc-Ile-Glu-Gly-Arg-AMC as fluorogenic substrate at 5 uM measured at 1 min interval for 1 hr by fluorometric assay relative to control
Chain of Coagulation factor X (P00742 41-179 limits assumed): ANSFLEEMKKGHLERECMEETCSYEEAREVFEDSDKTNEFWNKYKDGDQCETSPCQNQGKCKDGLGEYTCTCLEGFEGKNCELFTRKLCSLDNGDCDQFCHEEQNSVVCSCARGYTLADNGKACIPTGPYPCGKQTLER
Chain of Coagulation factor X (P00742 235-488 limits assumed): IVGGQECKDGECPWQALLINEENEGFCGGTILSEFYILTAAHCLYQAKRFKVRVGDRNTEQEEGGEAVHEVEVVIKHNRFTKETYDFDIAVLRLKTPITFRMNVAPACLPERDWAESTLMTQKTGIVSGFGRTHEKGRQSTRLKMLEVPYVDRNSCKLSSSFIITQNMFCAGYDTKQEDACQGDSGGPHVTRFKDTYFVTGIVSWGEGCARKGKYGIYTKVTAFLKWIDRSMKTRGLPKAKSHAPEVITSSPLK

Ratio IC50 (Homo sapiens)	Activity [2]	Activity [3] [Da]	inhibition (Coagulation factor X) [%]	Compound	inhibition (Plasma [1])	inhibition (Plasma [4])	inhibition (Plasma [5])
13				Nc1nc(-c2ccccn2)nn1C(=O)c1cccc2ccccc12	inactive		
	inactive	154	48	Nc1nc(-c2ccccn2)nn1C(=O)c1ccc2ccccc2c1		inactive	Active
